# TAAR1 antag: human TAAR1 antagonism; CHO RD-HGA16 TAAR1, Fluo-8 calcium fluorescence, antagonist; 360,000 tested, 1.5% active; AID 624466; inhibition, % at 3 µM; Q96RJ0;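 active = inhibition above a per-plate cutoff, the mean inhibition of test compounds on that plate plus 3 SD, cut at about 49% in these data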;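 note: 0% = DMSO plus EC80 beta-PEA response and 100% = DMSO alone without agonist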
#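 Assay system: RD-HGA16 CHO cells with stable hTAAR1 and Gα16 / Reagent: EC80 β-phenethylamine stimulus / Doses: 3 µM, single point / Timing: dye loading 75 min at 37 °C, then 30 min room temperature / Measured by: Fluo-8 intracellular calcium dye fluorescence, real-time kinetic reads / Controls: vehicle wells and EC80 agonist wells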
# TAAR1 ag: human TAAR1 agonism. CHO RD-HGA16 TAAR1, Fluo-8 calcium fluorescence; vehicle wells 0%, saturating PEA agonist 100%. Q96RJ0. activation, % at 3 µM. 360,000 tested, 0.99% active;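 active = activation above the mean activation of all test compounds in the run plus 3 SD, cut at about 38% in these data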
#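 System: CHO RD-HGA16 cells carrying human TAAR1 plus Gα16; Incubation: 17-24 h seeding, 75 min 37 °C dye, 30 min RT; Measured by: Fluo-8 fluorescence, 5 s baseline then 140 s kinetic read; Control set: DMSO and PEA EC100; Replication: single well for each compound.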
# CHO parental Ca: counter-screen: ATP calcium response change in parental CHO cells; inhibition, % at 5.6 µM; parental CHO-K1, ATP-induced calcium, Fluo-8 fluorescence; AID 463079; 330,000 tested, 0.63% active;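 active = inhibition above that plate's mean sample inhibition plus 3 SD, cut at about 26% in these data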;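 note: 0% = ATP-challenged DMSO wells and 100% = DMSO wells without ATP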
#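 test system = CHO parental line | reagent = ATP stimulus | measured by = intracellular calcium via Fluo-8 no-wash fluorescent dye | control set = ATP and no-ATP DMSO wells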
# OX1R antag-1: blocks the human orexin 1 receptor. OX1R-expressing cells, FRET antagonist read-out. inhibition, % at 6.6 µM. 330,000 tested, 1.8% active; in the data active = inhibition mostly above about 38%, no sharp cut-off; inactive = mostly below about 40%;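 note: 0% = agonist challenge alone and 100% = reference antagonist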
# Target sequence (O43613 whole entry, looked up): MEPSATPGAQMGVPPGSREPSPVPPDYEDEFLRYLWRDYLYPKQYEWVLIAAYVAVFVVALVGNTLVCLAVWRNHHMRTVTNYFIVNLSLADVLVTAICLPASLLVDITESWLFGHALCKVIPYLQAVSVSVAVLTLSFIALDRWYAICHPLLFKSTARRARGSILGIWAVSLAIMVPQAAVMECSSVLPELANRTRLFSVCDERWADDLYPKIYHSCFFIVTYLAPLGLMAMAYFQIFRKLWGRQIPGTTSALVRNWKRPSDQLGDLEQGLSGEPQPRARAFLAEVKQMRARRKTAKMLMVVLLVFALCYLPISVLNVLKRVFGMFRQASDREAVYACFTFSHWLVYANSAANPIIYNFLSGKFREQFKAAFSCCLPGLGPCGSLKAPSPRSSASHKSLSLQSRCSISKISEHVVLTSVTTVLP
# GPR7 antagonist: human neuropeptides B/W receptor 1 antagonism; GPR7-expressing cells, fluorescence antagonist assay; inhibition, % at 4.4 µM; 290,000 tested, 1.1% active; in the data active = inhibition above about 16%, passing the limit was not always enough;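 note: cells stimulated with the agonist NPW; 0% = agonist with vehicle and 100% = vehicle without agonist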
# OX1R antag-2: antagonists of human orexin 1 receptor; inhibition, % at 5 µM; AID 434989; 330,000 tested, 0.43% active; CHO/OX1R cells, Fluo-8 calcium fluorescence, orexin A; O43613;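 active = inhibition above its plate's threshold, mean inhibition of all tested compounds on the plate plus 3 SD, cut at about 37% in these data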;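 note: 0% = orexin A challenge wells and 100% = SB-334867-A antagonist wells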
# The depositor's hits bear a star; . = not tested or not shown. This is a sample that favours compounds with a hit; in the whole collection about 4.5% have one here.
SMILES,TAAR1 antag,TAAR1 ag,CHO parental Ca,OX1R antag-1,GPR7 antagonist,OX1R antag-2
O=C(Nc1cccc(NC(=O)c2ccccc2Cl)c1)c1ccc([N+](=O)[O-])o1,55*,17,18,41,1,19
CC(=O)Nc1ccc(S(=O)(=O)NCc2ccncc2)cc1,15,1,-16,5,-5,-3
O=C(OCC(=O)N1CCCC1=O)c1cccc([N+](=O)[O-])c1,-21,0,-4,48*,-10,-19
COc1ccc(O)c(CNn2c(-c3ccc(Br)cc3)nc3ccccc3c2=O)c1,43,1,-20,44*,-7,-7
O=C(O)c1cccc(NC(=S)NC(NC(=O)c2cccc([N+](=O)[O-])c2)C(Cl)(Cl)Cl)c1 (centres undefined),-35,-2,-11,20,-18,-19
O=c1oc2c3c(nn2c2ccccc12)CCCC3,-1,4,-9,67*,6,31
COCCNC(=O)C(c1ccc(O)cc1)N(Cc1ccccc1)C(=O)CCC(=O)Nc1ccccn1 (centres undefined),8,-2,-4,15,5,0
N#Cc1cccc(C#N)c1Oc1ccc(S(=O)(=O)Nc2ccc(Cl)cc2)cc1,12,18,43*,13,15,13
COc1ccc(C(=O)NCC2CCN(C(=O)C(=O)c3cc4ccccc4o3)CC2)cc1,16,-1,.,.,.,.
CCOCCCNC(=O)/C=C1\Sc2ccccc2N(Cc2ccccc2F)C1=O,13,7,-12,44*,19*,-10
COc1cccc(C2=NOC(C(=O)NCc3ccccn3)C2)c1 (centres undefined),-22,45*,-6,5,-3,-6
COc1ccc(S(=O)(=O)N(CC(=O)N/N=C/c2cccs2)c2cc(C)cc(C)c2)cc1OC,47,13,-26,50*,-5,35
COc1ccc(CN(C)C(=O)C(Cc2ccccc2)NC(=O)c2ccccc2)c(OC)c1OC (centres undefined),54*,10,.,.,.,.
Cc1cc(SCC(=O)N/N=C/c2ccc(O)cc2O)nc2ccccc12,25,4,12,50*,-9,-4
CN(C(=O)CN1C(=O)c2ccc([N+](=O)[O-])cc2C1=O)C1CCCCC1,-4,6,-9,64*,.,-7
CC1(C(=O)NCc2cccnc2)CCN1C(=O)Cc1cccs1 (centres undefined),-4,4,.,.,.,.
CC[C@@]1(O)C(=O)OCc2c1cc1n(c2=O)Cc2cc3c(CN(C)C)c(O)ccc3nc2-1,-6,9,-4,46*,.,-16
CCCc1cc(C(=O)Nc2ccc(C(=O)c3ccc(F)cc3)cc2)n(C)n1,.,.,-2,18,17,19
Cc1ccnc(Sc2ncccc2[N+](=O)[O-])n1,-17,1,9,60*,0,-8
CO[C@@]12[C@@H]3N[C@@H]3CN1C1=C(C(=O)C(N)=C(C)C1=O)[C@@H]2COC(N)=O,-5,1,.,.,.,.
O=C(NCc1cc(Cl)cc(Cl)c1)c1csc([C@@H]2C[C@H](O)[C@@H](CO)O2)n1,-18,3,.,.,.,.
C=CC[C@@H](CC(=O)N[C@H](CO)Cc1ccccc1)C(=O)N[C@H](COC(=O)[C@@H](CC=C)CC(=O)OC(C)(C)C)Cc1c[nH]c2ccccc12,65*,22,61*,-1,.,84*
CO/N=C/c1ccc(N2CCN(C(=O)c3ccc(F)cc3)CC2)c([N+](=O)[O-])c1,39,38*,-2,10,6,-5
CSCCC(NS(=O)(=O)c1ccc(Cl)cc1)C(=O)OCc1c(Cl)cccc1Cl (centres undefined),42,1,-10,66*,-15,-8
COc1cc(C2C(C#N)=C(N)OC3=C2C(=O)CC(C)(C)C3)ccc1OCCN1CCOCC1 (centres undefined),-8,0,-2,31,-13,-4
SMILES,TAAR1 antag,TAAR1 ag,CHO parental Ca,OX1R antag-1,GPR7 antagonist,OX1R antag-2
Cc1nn(CC(=O)Nc2ccc(S(=O)(=O)N(C)C)cc2)c(C)c1[N+](=O)[O-],15,1,-5,-3,-1,1
N#Cc1nc(-c2ccc(OCc3ccc(Cl)cc3)cc2)oc1NCc1cccnc1,3,4,-7,24,-2,7
COc1cc(/C=N/NC(=O)c2cccc(NC(=O)c3ccccc3C)c2)ccc1O,61*,15,-5,11,6,-1
Cc1noc(C)c1S(=O)(=O)N1CCCc2nc(-c3ccccc3)ccc21,-1,0,.,.,.,.
CN(Cc1ccccc1)S(=O)(=O)c1nnc(NC(=O)c2ccc(F)cc2)s1,-10,5,13,21,9,-3
O=S(=O)(NCC(c1cccnc1)N1CCN(Cc2ccccc2)CC1)c1ccccc1 (centres undefined),-18,2,-23,5,10,-25
O=C(COCc1ccccc1)N[C@@H]1c2ccccc2CC[C@H]1OCc1ccccc1,14,2,-20,15,.,-30
COc1ccc(C(=O)NC(=S)Nc2ccc(Cc3ccncc3)cc2)cc1,9,15,-19,26,-9,-5
Cc1nc(SCCc2nc3ccccc3[nH]2)c2oc3ccccc3c2n1,-1,2,-15,59*,.,31
Cc1ccc(C(=O)N/C(=C/c2ccc(-c3cc(C(F)(F)F)ccc3Cl)o2)C(=O)NCc2cccnc2)cc1,10,-1,-15,36*,-1,34
COc1cc(/C=N/NC(=O)c2ccc3nc[nH]c3c2)cc(OC)c1OC,.,.,-13,12,-3,-5
CC1CCN(C(=O)COC(=O)CSc2ccc(C(N)=O)cc2[N+](=O)[O-])CC1,-4,1,-18,63*,.,-18
CCOC(=O)c1cn(Cc2ccc(Br)cc2)nn1,-2,0,-5,5,-2,-14
CN(Cc1cccc(F)c1)C(=O)c1ccccc1Sc1ccccc1C#N,12,1,-4,41,13,-21
COC(=O)CCCC1=CC2=CC(=O)C(C)(OC(=O)c3cccs3)C(=O)C2=CN1CCCOC(C)C (centres undefined),-9,2,-13,63*,.,-24
COc1cc2c(cc1OC)C(c1ccc3c(c1)Cc1ccccc1-3)OC(=O)C2 (centres undefined),8,2,.,.,.,.
O=c1c2cc(NC(=S)NCCN3CCCCCC3)ccc2nc2n1CCCCC2,-14,1,-14,9,-3,-26
O=c1c2ccccc2sc2ccccc12,-31,0,.,.,.,.
N#Cc1c(NC(=S)NC(=O)c2ccccc2)sc2c1CCN(CCc1ccccc1)C2,.,.,36*,26,17,36
OC(c1ccccc1)(c1nc(-c2cccc(F)c2)cs1)C(F)(F)F (centres undefined),20,0,.,.,.,.
